# Test system: not listed separately
# Assay: Cytotoxicity against human HeLa67 cell after 3 days by XTT assay
# Type: cell-based
# Conditions: HeLa67 cells; call rule not given here
# How it was run: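 HeLa67 cells exposed to test compounds in parallel with the antiviral assay; XTT read-out 3 days after compound addition, giving CC50.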
row,SMILES,CC50 at 72 h [µM]
1,O=C(NCCCNC(=O)c1ccccc1)C(=O)c1c[nH]c2cccc(F)c12,> 300
2,CN(CCN(C)C(=O)c1ccccc1)C(=O)C(=O)c1c[nH]c2cccc(F)c12,> 300
3,O=C(C(=O)N1CCCN(C(=O)c2ccccc2)CC1)c1c[nH]c2cccc(F)c12,> 300
4,O=C(NCCNC(=O)c1ccccc1)C(=O)c1c[nH]c2cccc(F)c12,> 300
5,O=C(C(=O)N1CC2CC1CN2C(=O)c1ccccc1)c1c[nH]c2cccc(F)c12 (stereo not drawn),> 300
6,O=C(NC1CCCC(NC(=O)c2ccccc2)C1)C(=O)c1c[nH]c2cccc(F)c12 (stereo not drawn),> 300
7,CN(CCCN(C)C(=O)c1ccccc1)C(=O)C(=O)c1c[nH]c2cccc(F)c12,> 300
8,O=C(N[C@H]1CCCC[C@H]1NC(=O)c1ccccc1)C(=O)c1c[nH]c2cccc(F)c12 (relative stereo),65
9,O=C(N[C@H]1CCCC[C@@H]1NC(=O)c1ccccc1)C(=O)c1c[nH]c2cccc(F)c12 (relative stereo),> 300

# Test system: not listed separately
# Assay: Metabolic stability in rat liver microsomes after 10 mins
# Type: ADME, Microsome
# Conditions: read-out: Stability
row,SMILES,remaining at 10 min [%]
1,COc1cccc2[nH]cc(C(=O)C(=O)N3CCN(C(=O)c4ccccc4)CC3)c12,88
2,CC(C)C1CN(C(=O)C(=O)c2c[nH]c3cccc(F)c23)CCN1C(=O)c1ccccc1 (stereo not drawn),39
3,CCCCCC1CN(C(=O)C(=O)c2c[nH]c3cccc(F)c23)CCN1C(=O)c1ccccc1 (stereo not drawn),3
4,CCCC1CN(C(=O)c2ccccc2)CCN1C(=O)C(=O)c1c[nH]c2cccc(F)c12 (stereo not drawn),11
5,C[C@H]1CN(C(=O)c2ccccc2)CCN1C(=O)C(=O)c1c[nH]c2cccc(F)c12,32
6,CCCC1CN(C(=O)C(=O)c2c[nH]c3cccc(F)c23)CCN1C(=O)c1ccccc1 (stereo not drawn),25
7,C[C@@H]1CN(C(=O)c2ccccc2)[C@@H](C)CN1C(=O)C(=O)c1c[nH]c2cccc(F)c12,0
8,COc1cccc2[nH]cc(C(=O)C(=O)N3CCN(C(=O)c4ccccc4)C[C@H]3C)c12,56
9,CCC1CN(C(=O)c2ccccc2)CCN1C(=O)C(=O)c1c[nH]c2cccc(F)c12 (stereo not drawn),8
10,CC(C)C1CN(C(=O)c2ccccc2)CCN1C(=O)C(=O)c1c[nH]c2cccc(F)c12 (stereo not drawn),31
11,C[C@@H]1CN(C(=O)c2ccccc2)C[C@H](C)N1C(=O)C(=O)c1c[nH]c2cccc(F)c12,2
12,CC1CN(C(=O)C(=O)c2c[nH]c3cccc(F)c23)CCN1C(=O)c1ccccc1 (stereo not drawn),32
13,COc1cccc2[nH]cc(C(=O)C(=O)N3CCN(C(=O)c4ccccc4)CC3C)c12 (stereo not drawn),72
14,C[C@@H]1CN(C(=O)c2ccccc2)[C@H](C)CN1C(=O)C(=O)c1c[nH]c2cccc(F)c12 (relative stereo),59

# More lines, now with the values ahead:
row,remaining at 10 min [%],SMILES
1,51,O=C(C(=O)N1CCN(C(=O)c2ccccc2)CC1)c1c[nH]c2cccc(F)c12
2,49,CC(C)(C)C1CN(C(=O)c2ccccc2)CCN1C(=O)C(=O)c1c[nH]c2cccc(F)c12 (stereo not drawn)
3,0,CCCCCC1CN(C(=O)c2ccccc2)CCN1C(=O)C(=O)c1c[nH]c2cccc(F)c12 (stereo not drawn)
4,44,CC(C)(C)C1CN(C(=O)C(=O)c2c[nH]c3cccc(F)c23)CCN1C(=O)c1ccccc1 (stereo not drawn)
5,25,CCC1CN(C(=O)C(=O)c2c[nH]c3cccc(F)c23)CCN1C(=O)c1ccccc1 (stereo not drawn)
6,12,CC1CN(C(=O)c2ccccc2)CCN1C(=O)C(=O)c1c[nH]c2cccc(F)c12 (stereo not drawn)
7,13,CC(C)CC1CN(C(=O)C(=O)c2c[nH]c3cccc(F)c23)CCN1C(=O)c1ccccc1 (stereo not drawn)
8,2,C[C@@H]1CN(C(=O)c2ccccc2)CCN1C(=O)C(=O)c1c[nH]c2cccc(F)c12
9,75,COc1cccc2[nH]cc(C(=O)C(=O)N3CCN(C(=O)c4ccccc4)C[C@@H]3C)c12
10,7,CC(C)CC1CN(C(=O)c2ccccc2)CCN1C(=O)C(=O)c1c[nH]c2cccc(F)c12 (stereo not drawn)
11,16,C[C@@H]1CN(C(=O)C(=O)c2c[nH]c3cccc(F)c23)C[C@H](C)N1C(=O)c1ccccc1

# Test system: not listed separately
# Assay: Metabolic stability in human liver microsomes after 10 mins
# Type: ADME, Microsome
# Conditions: read-out: Stability
row,SMILES,remaining at 10 min [%]
1,COc1cccc2[nH]cc(C(=O)C(=O)N3CCN(C(=O)c4ccccc4)CC3)c12,100
2,CC(C)C1CN(C(=O)C(=O)c2c[nH]c3cccc(F)c23)CCN1C(=O)c1ccccc1 (stereo not drawn),63
3,CCCCCC1CN(C(=O)C(=O)c2c[nH]c3cccc(F)c23)CCN1C(=O)c1ccccc1 (stereo not drawn),45
4,CCCC1CN(C(=O)c2ccccc2)CCN1C(=O)C(=O)c1c[nH]c2cccc(F)c12 (stereo not drawn),52
5,C[C@H]1CN(C(=O)c2ccccc2)CCN1C(=O)C(=O)c1c[nH]c2cccc(F)c12,85
6,CCCC1CN(C(=O)C(=O)c2c[nH]c3cccc(F)c23)CCN1C(=O)c1ccccc1 (stereo not drawn),50
7,C[C@@H]1CN(C(=O)c2ccccc2)[C@@H](C)CN1C(=O)C(=O)c1c[nH]c2cccc(F)c12,43
8,COc1cccc2[nH]cc(C(=O)C(=O)N3CCN(C(=O)c4ccccc4)C[C@H]3C)c12,84
9,CCC1CN(C(=O)c2ccccc2)CCN1C(=O)C(=O)c1c[nH]c2cccc(F)c12 (stereo not drawn),55
10,CC(C)C1CN(C(=O)c2ccccc2)CCN1C(=O)C(=O)c1c[nH]c2cccc(F)c12 (stereo not drawn),59
11,C[C@@H]1CN(C(=O)c2ccccc2)C[C@H](C)N1C(=O)C(=O)c1c[nH]c2cccc(F)c12,55
12,CC1CN(C(=O)C(=O)c2c[nH]c3cccc(F)c23)CCN1C(=O)c1ccccc1 (stereo not drawn),100
13,COc1cccc2[nH]cc(C(=O)C(=O)N3CCN(C(=O)c4ccccc4)CC3C)c12 (stereo not drawn),84
14,C[C@@H]1CN(C(=O)c2ccccc2)[C@H](C)CN1C(=O)C(=O)c1c[nH]c2cccc(F)c12 (relative stereo),76

# Results, then the molecule that gave them:
row,remaining at 10 min [%],SMILES
1,98,O=C(C(=O)N1CCN(C(=O)c2ccccc2)CC1)c1c[nH]c2cccc(F)c12
2,68,CC(C)(C)C1CN(C(=O)c2ccccc2)CCN1C(=O)C(=O)c1c[nH]c2cccc(F)c12 (stereo not drawn)
3,29,CCCCCC1CN(C(=O)c2ccccc2)CCN1C(=O)C(=O)c1c[nH]c2cccc(F)c12 (stereo not drawn)
4,58,CC(C)(C)C1CN(C(=O)C(=O)c2c[nH]c3cccc(F)c23)CCN1C(=O)c1ccccc1 (stereo not drawn)
5,63,CCC1CN(C(=O)C(=O)c2c[nH]c3cccc(F)c23)CCN1C(=O)c1ccccc1 (stereo not drawn)
6,82,CC1CN(C(=O)c2ccccc2)CCN1C(=O)C(=O)c1c[nH]c2cccc(F)c12 (stereo not drawn)
7,35,CC(C)CC1CN(C(=O)C(=O)c2c[nH]c3cccc(F)c23)CCN1C(=O)c1ccccc1 (stereo not drawn)
8,74,C[C@@H]1CN(C(=O)c2ccccc2)CCN1C(=O)C(=O)c1c[nH]c2cccc(F)c12
9,98,COc1cccc2[nH]cc(C(=O)C(=O)N3CCN(C(=O)c4ccccc4)C[C@@H]3C)c12
10,38,CC(C)CC1CN(C(=O)c2ccccc2)CCN1C(=O)C(=O)c1c[nH]c2cccc(F)c12 (stereo not drawn)
11,69,C[C@@H]1CN(C(=O)C(=O)c2c[nH]c3cccc(F)c23)C[C@H](C)N1C(=O)c1ccccc1

# Test system: Human immunodeficiency virus 1
# Assay: Antiviral activity against HIV1 infected HeLa67 after 3 days by luciferase reporter assay
# Type: functional, organism-based
# Conditions: Human immunodeficiency virus 1, HeLa67, 72 h
row,SMILES,EC50 [µM]
1,O=C(NCCCNC(=O)c1ccccc1)C(=O)c1c[nH]c2cccc(F)c12,> 50
2,O=C(NC1CCCC(NC(=O)c2ccccc2)C1)C(=O)c1c[nH]c2cccc(F)c12 (stereo not drawn),> 50
3,CN(CCCN(C)C(=O)c1ccccc1)C(=O)C(=O)c1c[nH]c2cccc(F)c12,> 50
4,O=C(N[C@H]1CCCC[C@@H]1NC(=O)c1ccccc1)C(=O)c1c[nH]c2cccc(F)c12 (relative stereo),> 50

# Results, then the molecule that gave them:
row,EC50 [µM],SMILES
1,> 50,CN(CCN(C)C(=O)c1ccccc1)C(=O)C(=O)c1c[nH]c2cccc(F)c12
2,> 50,O=C(C(=O)N1CCCN(C(=O)c2ccccc2)CC1)c1c[nH]c2cccc(F)c12
3,> 50,O=C(NCCNC(=O)c1ccccc1)C(=O)c1c[nH]c2cccc(F)c12
4,> 50,O=C(C(=O)N1CC2CC1CN2C(=O)c1ccccc1)c1c[nH]c2cccc(F)c12 (stereo not drawn)
5,30.5,O=C(N[C@H]1CCCC[C@H]1NC(=O)c1ccccc1)C(=O)c1c[nH]c2cccc(F)c12 (relative stereo)

# Test system: Caco-2
# Assay: (§1) Permeability across monolayer of human Caco-2 cell
# Type: ADME, cell-based
# Conditions: not given
row,SMILES,permeability
1,COc1cccc2[nH]cc(C(=O)C(=O)N3CCN(C(=O)c4ccccc4)CC3C)c12 (stereo not drawn),Not Active
2,COc1cccc2[nH]cc(C(=O)C(=O)N3CCN(C(=O)c4ccccc4)C[C@@H]3C)c12,Not Active

# Test system: not listed separately
# Assay: as §1
# Type: ADME, cell-based
# Conditions: read-out: permeability
row,SMILES,Papp [×10⁻⁶ cm/s]
1,COc1cccc2[nH]cc(C(=O)C(=O)N3CCN(C(=O)c4ccccc4)CC3)c12,4.3
2,CC(C)C1CN(C(=O)C(=O)c2c[nH]c3cccc(F)c23)CCN1C(=O)c1ccccc1 (stereo not drawn),16.1
3,CCCCCC1CN(C(=O)C(=O)c2c[nH]c3cccc(F)c23)CCN1C(=O)c1ccccc1 (stereo not drawn),6.9
4,CCCC1CN(C(=O)c2ccccc2)CCN1C(=O)C(=O)c1c[nH]c2cccc(F)c12 (stereo not drawn),17.2
5,C[C@H]1CN(C(=O)c2ccccc2)CCN1C(=O)C(=O)c1c[nH]c2cccc(F)c12,8.8
6,CCCC1CN(C(=O)C(=O)c2c[nH]c3cccc(F)c23)CCN1C(=O)c1ccccc1 (stereo not drawn),15.4
7,C[C@@H]1CN(C(=O)c2ccccc2)[C@@H](C)CN1C(=O)C(=O)c1c[nH]c2cccc(F)c12,5
8,COc1cccc2[nH]cc(C(=O)C(=O)N3CCN(C(=O)c4ccccc4)C[C@H]3C)c12,4.6
9,CCC1CN(C(=O)c2ccccc2)CCN1C(=O)C(=O)c1c[nH]c2cccc(F)c12 (stereo not drawn),15
10,CC(C)C1CN(C(=O)c2ccccc2)CCN1C(=O)C(=O)c1c[nH]c2cccc(F)c12 (stereo not drawn),16.5
11,C[C@@H]1CN(C(=O)c2ccccc2)C[C@H](C)N1C(=O)C(=O)c1c[nH]c2cccc(F)c12,< 1.5
12,CC1CN(C(=O)C(=O)c2c[nH]c3cccc(F)c23)CCN1C(=O)c1ccccc1 (stereo not drawn),3.6
13,C[C@@H]1CN(C(=O)c2ccccc2)[C@H](C)CN1C(=O)C(=O)c1c[nH]c2cccc(F)c12 (relative stereo),9.6

# Further lines, results first:
row,Papp [×10⁻⁶ cm/s],SMILES
1,4.7,O=C(C(=O)N1CCN(C(=O)c2ccccc2)CC1)c1c[nH]c2cccc(F)c12
2,17,CC(C)(C)C1CN(C(=O)c2ccccc2)CCN1C(=O)C(=O)c1c[nH]c2cccc(F)c12 (stereo not drawn)
3,15.4,CCCCCC1CN(C(=O)c2ccccc2)CCN1C(=O)C(=O)c1c[nH]c2cccc(F)c12 (stereo not drawn)
4,19,CC(C)(C)C1CN(C(=O)C(=O)c2c[nH]c3cccc(F)c23)CCN1C(=O)c1ccccc1 (stereo not drawn)
5,17.1,CCC1CN(C(=O)C(=O)c2c[nH]c3cccc(F)c23)CCN1C(=O)c1ccccc1 (stereo not drawn)
6,7.2,CC1CN(C(=O)c2ccccc2)CCN1C(=O)C(=O)c1c[nH]c2cccc(F)c12 (stereo not drawn)
7,19,CC(C)CC1CN(C(=O)C(=O)c2c[nH]c3cccc(F)c23)CCN1C(=O)c1ccccc1 (stereo not drawn)
8,5.4,C[C@@H]1CN(C(=O)c2ccccc2)CCN1C(=O)C(=O)c1c[nH]c2cccc(F)c12
9,17.1,CC(C)CC1CN(C(=O)c2ccccc2)CCN1C(=O)C(=O)c1c[nH]c2cccc(F)c12 (stereo not drawn)
10,7.3,C[C@@H]1CN(C(=O)C(=O)c2c[nH]c3cccc(F)c23)C[C@H](C)N1C(=O)c1ccccc1

# Source: ChEMBL document CHEMBL1155364, “Inhibitors of HIV-1 attachment. Part 4: A study of the effect of piperazine substitution patterns on antiviral potency in the context of indole-based derivatives” (Bioorg Med Chem Lett, 2009)
